From ChEMBL document CHEMBL1123528, “Syntheses and in vitro evaluation of 4-(2-aminoethyl)-2(3H)-indolones and related compounds as peripheral prejunctional dopamine receptor agonists” (J Med Chem, 1986)

species: Oryctolagus cuniculus; test: Ability to stimulate peripheral prejunctional dopaminergic receptors by 50% inhibition of vasoconstrictor response to field stimulation in isolated perfused rabbit ear artery; format: functional
Method in brief: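 Isolated rabbit ear artery, perfused, constricted by electrical field (nerve) stimulation. The test drug was given in increasing concentrations, each left in contact with the tissue for 4 min, and the concentration was raised right after the response to nerve stimulation. For dopaminergic blockade, (S)-sulpiride superfusion began after the initial concentration-effect curve was obtained.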

**Q.** `CCCN(CCC)CCc1ccc(O)c2c1C(C)C(=O)N2` (configuration not stated) was tested. Which EC50 did it give?
**A.** 18 nM

**Q.** How did the EC50 turn out when `CCCN(CCC)CCc1ccc(OC)c2c1CC(=O)N2` was run?
**A.** > 3000 nM

**Q.** With `CCCN(CCC)CCc1ccc(O)c2c1C(C)(C)C(=O)N2` as the compound, how does the EC50 read?
**A.** > 3000 nM

**Q.** With `NCCc1ccc(O)c(O)c1` [DOPAMINE] as the compound, how does the EC50 read?
**A.** 73 nM

**Q.** Which EC50 does the source give for `CCCN(CCC)CCc1ccc2c(c1)NC(=O)C2` here?
**A.** > 3000 nM

**Q.** Which EC50 does the source give for `CCCN(CCC)CCc1cccc(O)c1` here?
**A.** 700 nM

**Q.** How did the EC50 turn out when `NCCc1ccc2c(c1)CC(=O)N2` was run?
**A.** > 3000 nM

**Q.** For `CCCN(CCc1ccc(O)cc1)CCc1cccc2c1CC(=O)N2`, which EC50 is on record?
**A.** 28 nM

**Q.** Which EC50 does the source give for `NCCc1ccc(O)c2c1CC(=O)N2` here?
**A.** 116 nM

**Q.** `O=C1Cc2c(CCNCCc3ccc(O)cc3)ccc(O)c2N1` was tested. Which EC50 did it give?
**A.** 53 nM

**Q.** `CCCN(CCC)CCc1ccc(O)c2c1C(C)(O)C(=O)N2` (configuration not stated) was tested. Which EC50 did it give?
**A.** 218 nM

**Q.** How did the EC50 turn out when `CCCN(CCC)CCc1ccc(O)c2c1CC(=O)N2C` was run?
**A.** > 3000 nM

**Q.** Which EC50 does the source give for `CCCN(CCC)CCc1ccc2c(c1)CC(=O)N2` here?
**A.** 3000 nM

**Q.** For `CCCN(CCC)CCc1ccc(O)c(NC=O)c1`, which EC50 is on record?
**A.** 750 nM

**Q.** How did the EC50 turn out when `CCCN(CCC)CCc1ccc(O)cc1` was run?
**A.** 80 nM

**Q.** How did the EC50 turn out when `CCCN(CCC)CCc1cccc2c1CC(=O)N2` [ROPINIROLE] was run?
**A.** 100 nM

**Q.** For `CCCN(CCC)CCc1ccc(O)c(NC(C)=O)c1`, which EC50 is on record?
**A.** > 10000 nM
